The values that follow come from the EternaBench riboswitch data.

For this data set, the system named is MS2 coat protein. Briefly: apparent Kd, MS2 coat protein; higher = weaker binding; RNA-MaP array. The procedure, abridged: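 On an Illumina sequencing chip, sequenced DNA templates served for transcription of the designed RNAs, which were then bound at room temperature by fluorescently labeled MS2 coat protein at 1.5 nM to 3 μM, with or without input ligand. Apparent Kd is the median of the fits to each cluster's binding curve. Only designs measured on at least 10 clusters were kept.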

[1] abbreviates: designed as: OFF switch for flavin mononucleotide, no ligand.
Where [2] appears, read: ligand present: flavin mononucleotide, designed as: OFF switch for flavin mononucleotide.
[3] abbreviates: designed as: ON switch for flavin mononucleotide, no ligand.
Setting [4] is: ligand present: flavin mononucleotide, designed as: ON switch for flavin mononucleotide.
The mark [5] stands for this setting: designed as: OFF switch for theophylline, no ligand.
Where [6] appears, read: ligand present: theophylline, designed as: OFF switch for theophylline.

What is called apparent Kd is a dissociation constant that holds for the conditions of the assay. As to “GACUAACAUGAGGAUCACCCAUGUGAAGAUACCAGUAAUUUCACCUACCCUUGGCAGCUUUUUUUGAACGGCCUGAAUGCCUUGU”, the “apparent Kd” value (designed as: ON switch for theophylline, no ligand) turned out to be 11.3 nM and the “apparent Kd” value (ligand present: theophylline, designed as: ON switch for theophylline) is 17.1 nM.

Turning to “CGUCACCUAAAAGGAUAUCUACAAUACAGGAUUGCGUCUCACAUGAGGAUCACCCAUGUGUGUCCAGAGAAGGUUUCGGCACGU”, the “apparent Kd” value reads like this: under setting [1], 8.55 nM; under setting [2], 8.34 nM.

Consider “AACAAGGAAGGAUAUACAUGAGGAUCACCCAUGUCACUAGGGCCUCCCGCUUCGCUGUGUAGAAGGACCAUGAA”, for which the “apparent Kd” value reads like this: under setting [1], 9.74 nM; under setting [2], 8.89 nM.

Consider “AAUCUCUCUGCAGGAUAUGGUCGCUGAGCUACUCCAGAAGGGCAGUGAGUAAGAUCGUCAGACAUGAGGAUCACCCAUGUAUUU”, for which the “apparent Kd” value by setting is: under setting [1], 35.8 nM; under setting [2], 30.9 nM.

In the case of “UCGUAGAUAGUAGGAUAUAAGGCCCUAGAGCAUUUAGAAGGACUUUUGAGACUAACAUGAGGAUCACCCAUGUUUCGCACAUGG”, the “apparent Kd” value reads like this: under setting [3], 297 nM; under setting [4], 171 nM.

On to “CGCGUGUUCGAGGAUAUGGAACUGAUAUUAGACCCAGAAGGCGAGACAUGAGGAUCACCCAUGUGAGGACUAAC”, for which the “apparent Kd” value runs as follows: under setting [1], 18.6 nM; under setting [2], 53.8 nM.

As to “GCAUGACAUGAGGAUCACCCAUGUGAAUUGUAGGAAGGAUAUAAUACUUGAUCCGCUGUCUUAGAAGGUCCAUAAU”, the “apparent Kd” value runs as follows: under setting [3], 28.6 nM; under setting [4], 19.6 nM.

Turning to “GAAUUAUGACGUGAUACCAGUGGUCAAUACUGGGAACUUAACAUGAGGAUCACCCAUGUCCACCCUUGGCAGCACGCUGACAAUC”, the “apparent Kd” value under setting [5] was determined as 94 nM and the “apparent Kd” value under setting [6] was found to be 236 nM.

In the case of “AAUUGGAUCACAUGAGGAUCACCCAUGUCGGAAACUUUACUCAGAAGGAUGUGUACUUUUUCCACAUAGGAUAUGAGUACGACA”, the “apparent Kd” value is, setting by setting: under setting [1], 69.5 nM; under setting [2], 74.6 nM.

Regarding “AAUGUAUGUUAGGAUAUGGCCACGGCGAGGGACCCAGAAGGAACCACAUGAGGAUCACCCAUGUAAAAUAUGGA”, the “apparent Kd” value reads like this: under setting [1], 20.3 nM; under setting [2], 16.4 nM.

In the case of “UUUAACACCGGCAAGGAUAUUCUACAAAGAACAUGAGGAUCACCCAUGUCAACAAUCUACAUCACGAAGAAGGUGCAUCGGAUUAA”, the “apparent Kd” value under setting [3] was determined as 17.4 nM and the “apparent Kd” value under setting [4] came to 9.95 nM.

With “CAGGCUUUCAAGAAGGACCUGGUAACAUCAGUGGUAGGAUAUUGGUUAAGCUUGGCUUGACAUGAGGAUCACCCAUGUGGCGUA”, the “apparent Kd” value under setting [3] amounted to 47.4 nM and the “apparent Kd” value under setting [4] was 11.4 nM.

As to “AGAUCCGGCGUGAGGAUAUAGCAAGCAACUAACGACUAGAAGGCACAUGAGGAUCACCCAUGUCUGUUACACUA”, the “apparent Kd” value is, setting by setting: under setting [1], 12.1 nM; under setting [2], 36.7 nM.

Take “UAGUACCAAGUGAGGAUAUCUAAAGUCUAUGAAAGAGAGAAGGCACAUGAGGAUCACCCAUGUAACUAGGUGGG”: the “apparent Kd” value runs as follows: under setting [1], 152 nM; under setting [2], 162 nM.

In the case of “UUAGUACUAGGAUAUACGAUGGAAAGGAGAGCCUUACAAAUACAUGAGGAUCACCCAUGUAGAAGGAGUUGCCA”, the “apparent Kd” value by setting is: under setting [1], 6.27 nM; under setting [2], 5.93 nM.

“AUAUGCGAUUGAGGAUAUAGGGAGAGGCUAACUCUAGAAGGCAAUGUAUGGAAUAGCUUACACAUGAGGAUCACCCAUGUUGCU”: the “apparent Kd” value is, setting by setting: under setting [3], 9.73 nM; under setting [4], 7.27 nM.

Consider “CACUACUCCCAAGGAUAUUACGCUACAAAUCUUACUAACAUGAGGAUCACCCAUGUUCGGAACGGAAAGAAGGUGGGCUUAUAC”, for which the “apparent Kd” value turned out to be 9.38 nM under setting [3] and 8.22 nM under setting [4].

“UCACAGUCCCAGAAGGCCUUGUCAGAUUCAUAAGGAGGAUAUGGAUUACAUGAGGAUCACCCAUGUGAAUACUUACAGAGCAAC”: the “apparent Kd” value under setting [3] turned out to be 79.3 nM and the “apparent Kd” value under setting [4] is 15.4 nM.

Regarding “CGCAGACAUGAGGAUCACCCAUGUACCAUGAACAGGAAUACAAGAAGGGCAAACUUUAGAUUGAUGCAGGAUAUUGUCACGAGA”, the “apparent Kd” value reads like this: under setting [3], 25.8 nM; under setting [4], 14 nM.

In the case of “CCGCCACUACAUGAGGAUCACCCAUGUGAACCGUAGAACAUGAGAAGGUGCCUAAAGCUCGAGGGCAAGGAUAUCAACCGCCGC”, the “apparent Kd” value runs as follows: under setting [3], 125 nM; under setting [4], 97.5 nM.

Consider “UGCGUGGGAAAGAAGGCGUCCGAAUUGUGGCCACGAGGAUAUUUCCGGCGCACAUGAGGAUCACCCAUGUUCAGCUGGUAGCGU”, for which the “apparent Kd” value is, setting by setting: under setting [3], 32.5 nM; under setting [4], 22.1 nM.

“AAACGAGAGACAGAUACCAGCGCAGGAACGGAGUAUGGUGACAUGAGGAUCACCCAUGUGCGCCCUUGGCAGCUGAGCCGUAUUG”: the “apparent Kd” value runs as follows: under setting [5], 27.9 nM; under setting [6], 171 nM.

Consider “AAAUGGACGGCAGGAUAUGGACAAGGAAUAUUACCAGAAGGGCCCUAAUGCUCAUACAUGAGGAUCACCCAUGUUGUAAUCAAU”, for which the “apparent Kd” value came out at 17.8 nM under setting [1] and 12.7 nM under setting [2].

On to “GCGAUAGCUGUCAAGGAUAUGAGGCUGACCACAUGAGGAUCACCCAUGUUUACAACAAAAUAGAUUCAGAAGGUGACAACAAGUAG”, for which the “apparent Kd” value under setting [3] is 80.3 nM and the “apparent Kd” value under setting [4] was 18.1 nM.
